In ChEMBL document CHEMBL3603769, “1,5-Disubstituted benzimidazoles that direct cardiomyocyte differentiation from mouse embryonic stem cells” (2015):

Key:
Type in all cases: functional, Embryonic stem cell
[1] = Induction of cardiomyogenesis in mouse ESC transfected with alpha-MHC at 0.78 to 12.5 uM treated on day 2 to 4 followed by cell reseeding in normal growth media on day 6, 8 measured on day 10 by GFP reporter gene assay relative to vehicle-treated control
Method in brief: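 mESCs stably carrying αMHC-promoter eGFP, expanded feeder-free with LIF on poly-D-lysine (5 passages), then seeded about 1000 cells/well on gelatin in growth media without LIF. From day 2, compound added in equal volume of media at 2× final (0.78–12.5 μM; 50 mM DMSO stocks). Cultures kept at 37 °C, 5% CO2, fixed in paraformaldehyde on day 9 or 10 and DAPI-stained. αMHC-eGFP fluorescence imaged automatically and expressed as fold-change over DMSO-treated cells.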

[2] = Induction of cardiomyogenesis in mouse ESC transfected with alpha-MHC at 6 uM treated on day 2 to 4 followed by cell reseeding in normal growth media on day 6, 8 measured on day 12 by GFP reporter gene assay relative to vehicle-treated control
Method in brief: (§1)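 αMHC-eGFP mESCs seeded in growth media without LIF, dosed at 3 or 6 μM on days 2 and 4, and fed growth media on days 6 and 8. Cultures were then fixed in 4% paraformaldehyde. Integrated intensity of αMHC-eGFP fluorescence was measured by automated imaging as fold increase over DMSO vehicle. nsRED autofluorescence was subtracted.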

[3] = Induction of cardiomyogenesis in mouse ESC transfected with alpha-MHC at 3 uM treated on day 2 to 4 followed by cell reseeding in normal growth media on day 6, 8 measured on day 12 by GFP reporter gene assay relative to vehicle-treated control; method in brief: as §1
[4] = Induction of cardiomyogenesis in mouse ESC transfected with alphaMHC-eGFP at 3 uM treated on day 2 to 4 followed by cell reseeding in normal growth media on day 6 and 8 measured on day 12 by alpha-Actinin Alexa568-based immunohistochemical analysis relative to vehicle-treated control
Method in brief: (§2)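 αMHC-eGFP mESCs dosed at 3 or 6 μM on days 2 and 4, then fixed at day 10 or 12 in 4% paraformaldehyde for 40 min at room temperature. Cells were permeabilized and blocked 30 min in PBS with 10% horse serum and 0.2% Triton X-100. Staining used mouse anti-α-actinin (1:200, 60 min) then donkey anti-mouse Alexa568 (1:400, with DAPI, 60 min). Integrated Alexa568 intensity was reported relative to DMSO vehicle.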

[5] = Induction of cardiomyogenesis in mouse ESC transfected with alphaMHC-eGFP at 6 uM treated on day 2 to 4 followed by cell reseeding in normal growth media on day 6 and 8 measured on day 12 by alpha-Actinin Alexa568-based immunohistochemical analysis relative to vehicle-treated control; method in brief: as §2

SMILES	fold change (FC) [1]	other results
c1ccc(-n2cnc3cc(NCc4cccs4)ccc32)cc1	0.75	–
c1ccc(-n2cnc3cc(NCc4ccco4)ccc32)cc1	2.2	–
Cc1nnc(Nc2ccc3c(c2)ncn3C)c2ccccc12	1.6	–
Nc1ccc2c(c1)ncn2-c1ccccc1	3	–
CC(=O)Nc1ccc2c(c1)ncn2-c1ccccc1	1.2	–
Cc1nnc(Nc2ccc3c(c2)nc(N)n3-c2ccccc2)c2ccccc12	2.1	–
Cc1nnc(Nc2ccc3c(c2)ncn3-c2ccccc2)c2ccccc12	9.6	fold change (FC) [2]: 20; fold change (FC) [3]: 10; fold change (FC) [4]: 10; fold change (FC) [5]: 20
COc1ccccc1-n1cnc2cc(Nc3nnc(C)c4ccccc34)ccc21	4.3	–
COc1cccc(-n2cnc3cc(Nc4nnc(C)c5ccccc45)ccc32)c1	18.6	–
CCCc1ccc(-n2cnc3cc(Nc4nnc(C)c5ccccc45)ccc32)cc1	0.7	–
Cc1nnc(Nc2ccc3c(c2)ncn3-c2cccc(C(F)(F)F)c2)c2ccccc12	0.5	–
Cc1nnc(Nc2ccc3c(c2)ncn3-c2ccccc2C(C)C)c2ccccc12	4.4	–
COc1ccc(-n2cnc3cc(Nc4nnc(C)c5ccccc45)ccc32)cc1	10	–
Cc1nnc(Nc2ccc3c(c2)ncn3-c2ccc(C(F)(F)F)cc2)c2ccccc12	1.6	–
Cc1nnc(Nc2ccc3c(c2)ncn3-c2ccccc2O)c2ccccc12	2.1	–
Cc1nnc(Nc2ccc3c(c2)ncn3C2CC2)c2ccccc12	0.9	–
Cc1nnc(Nc2ccc3c(c2)ncn3C2CCCCC2)c2ccccc12	3.3	–
Cc1nnc(Nc2ccc3c(c2)ncn3-c2ccccn2)c2ccccc12	2.2	–
Cc1nnc(Nc2ccc3c(c2)ncn3C2CCOCC2)c2ccccc12	1.6	–
Cc1nnc(Nc2ccc3c(c2)ncn3C2CCN(C)CC2)c2ccccc12	4.4	–
COc1cccc(-n2cnc3cc(Nc4nncc5ccccc45)ccc32)c1	13.7	–
COc1cccc(-n2cnc3cc(Nc4nnc(Cl)c5ccccc45)ccc32)c1	6.7	–
COc1cccc(-n2cnc3cc(Nc4nnc(OC)c5ccccc45)ccc32)c1	7.1	–

SMILES	fold change (FC) [1]	other results
COc1cccc(-n2cnc3cc(Nc4nnc(Cc5ccccc5)c5ccccc45)ccc32)c1	2	–
COc1cccc(-n2cnc3cc(Nc4nnc(-c5ccccc5)c5ccccc45)ccc32)c1	1	–
COc1cccc(-n2cnc3cc(NCCc4ccccc4)ccc32)c1	1.4	–
COc1cccc(-n2cnc3cc(NCc4ccccc4OC)ccc32)c1	1.7	–
Cn1cccc1CNc1ccc2c(c1)ncn2-c1ccccc1	1.6	–
Clc1ncccc1CNc1ccc2c(c1)ncn2-c1ccccc1	1.4	–
Brc1ccc(CNc2ccc3c(c2)ncn3-c2ccccc2)s1	3.1	–
c1ccc(-c2ccc(CNc3ccc4c(c3)ncn4-c3ccccc3)cn2)cc1	3	–
FC(F)(F)c1ccc(CNc2ccc3c(c2)ncn3-c2ccccc2)cn1	2.9	–
c1ccc(CN2CCC(CNc3ccc4c(c3)ncn4-c3ccccc3)CC2)cc1	4.3	–
COc1cccc(-n2cnc3cc(NC(=O)c4ccccn4)ccc32)c1	1.7	–
COc1ccccc1-n1cnc2cc(Nc3ccc4ccccc4c3)ccc21	3.1	–
COc1ccccc1-n1cnc2cc(Nc3ncccn3)ccc21	1.1	–
c1ccc(-n2cnc3cc(Nc4cnccn4)ccc32)cc1	2.4	–
c1ccc(-n2cnc3cc(Nc4cccnc4)ccc32)cc1	7.8	–
COc1ccccc1-n1cnc2cc(Nc3ccccn3)ccc21	1.5	–
COc1ccccc1-n1cnc2cc(Nc3ccccc3)ccc21	0.7	–
COc1cccc(Nc2ccc3c(c2)ncn3-c2ccccc2OC)c1	3.8	–
Cc1cccc(-n2cnc3cc(Nc4ccc(C)nn4)ccc32)c1	7.9	–
COc1ccccc1-n1cnc2cc(Nc3nnc(C)c4ccccc34)cnc21	2.5	–
Cc1nnc(Nc2ccc3c(ccn3-c3ccccc3)c2)c2ccccc12	2	–
Cc1nnc(Nc2ccc3c(c2)nc(N(C)C)n3-c2ccccc2)c2ccccc12	3.7	–
Cc1nnc(Nc2ccc3c(c2)nnn3-c2ccccc2)c2ccccc12	3.1	–
